Hits are enriched below; roughly 2.8% of the tested compounds scored in any of these assays.
pPAFAH inh: pPAFAH (human) enzyme inhibition; Q13093; recombinant pPAFAH, FP-rhodamine probe fluorescence polarization; inhibition, % at 3.39 µM; hit rate 1.5% among 330,000; AID 463082;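 active = inhibition above the mean inhibition across the screen plus 3 SD, cut at about 25% in these data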;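 note: inhibitors block binding of the rhodamine activity-based probe so polarization drops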
PAFAH2 inh: PAFAH2 (human) inhibition | recombinant PAFAH2, FP-rhodamine activity probe, fluorescence polarization | Q99487 | hit rate 0.99% among 340,000 | AID 492956 | inhibition, % at 3.39 µM;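 active = inhibition above the mean over all tested compounds plus 3 SD, cut at about 30% in these data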;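 note: inhibitors block probe labeling of enzyme so polarization drops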
PAFAH1B2 FP inh: PAFAH1B2 (human) inhibition | recombinant PAFAH1B2, FP-rhodamine activity probe, fluorescence polarization | P68402 | hit rate 1.2% among 340,000 | inhibition, % at 3.39 µM;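 active = inhibition above the mean of all tested compounds plus 3 SD, cut at about 24% in these data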
PAFAH1B3 inh: blocks human PAF acetylhydrolase 1B catalytic subunit 3 | hit rate 0.28% among 340,000 | Q15102 | inhibition, % at 3.39 µM | recombinant PAFAH1B3, FP-rhodamine probe, fluorescence polarization | AID 492972;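 active = inhibition above the screen-wide average of all tested compounds plus 3 SD, cut at about 25% in these data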
HTRA1 inhibitor: inhibitors of human serine peptidase HTRA1; Q92743; recombinant HTRA1, FP-rhodamine activity-based probe, fluorescence polarization; inhibition, % at 5.96 µM; hit rate 0.5% among 340,000; AID 504803; in the data active = inhibition above about 36%
Target sequence (Q92743 whole entry, looked up): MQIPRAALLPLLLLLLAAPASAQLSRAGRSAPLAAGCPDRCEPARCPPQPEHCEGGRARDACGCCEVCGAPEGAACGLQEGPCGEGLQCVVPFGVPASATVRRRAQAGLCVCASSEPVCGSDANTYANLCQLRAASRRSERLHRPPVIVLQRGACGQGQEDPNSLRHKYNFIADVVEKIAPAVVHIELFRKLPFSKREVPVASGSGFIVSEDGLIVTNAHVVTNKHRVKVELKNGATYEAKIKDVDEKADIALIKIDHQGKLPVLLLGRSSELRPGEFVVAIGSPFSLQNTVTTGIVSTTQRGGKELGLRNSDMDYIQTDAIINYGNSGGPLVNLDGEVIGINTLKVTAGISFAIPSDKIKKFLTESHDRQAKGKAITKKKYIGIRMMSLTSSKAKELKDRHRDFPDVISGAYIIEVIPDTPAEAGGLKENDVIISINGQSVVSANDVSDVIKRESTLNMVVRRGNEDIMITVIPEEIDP
ABHD4 inh: inhibits mouse alpha/beta hydrolase domain 4. inhibition, % at 8.92 µM. Q8VD66. AID 720543. purified mABHD4, FP-Rh probe fluorescence polarization. hit rate 0.54% among 370,000;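 active = inhibition exceeding the mean over every tested compound plus 3 SD, cut at about 30% in these data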
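Test system: mABHD4 protein; Read-out basis: % inhibition; Incubation: 45 min + 60 min at 25 °C; Repeats: single replicate; Technique: fluorescence polarization with parallel and perpendicular emission, 525/598 nm; Compound: 8.92 µM, single dose; Benchmarks: full inhibition S159A mutant plus DMSO, zero as sample-well median.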
HTRA1 inh conf: HTRA1 (human) inhibition, confirmation; shares compounds with HTRA1 inhibitor; recombinant HTRA1, FP-rhodamine activity-based probe, fluorescence polarization; inhibition, % at 5.96 µM; hit rate 66% among 1,600; AID 540248;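 active = mean inhibition over three repeats above a set limit taken from the earlier primary screen, cut at about 37% in these data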;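 note: inhibitors block probe binding so polarization drops and inhibition rises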
Each line names hits and unclear results; the compound was inactive in the other large screens (follow-up assays come after a bar, where shown).

O=C(COC(=O)c1ccc([N+](=O)[O-])o1)NC1CCCCC1	none
Cc1cc(Cl)ccc1OCCCC(=O)NNC(=O)c1ccccc1O	pPAFAH inh 29, HTRA1 inhibitor 39 | HTRA1 inh conf 52
O=C(NCCN1CCOCC1)c1ccc(S(=O)(=O)Nc2ccccc2)cc1	none
CCN(CC)CCn1c2ccccc2c(=O)c2c(O)ccc(O)c21	HTRA1 inhibitor 55, ABHD4 inh 33 (no result: pPAFAH inh) | HTRA1 inh conf 48
Cc1ccc(N2CCN(c3ncccc3[N+](=O)[O-])CC2)c(C)c1	none
O=C(OC12CCCN(C1)/C(=C/c1cccnc1)C2)c1ccccc1 (stereo unspecified)	none (no result: pPAFAH inh, PAFAH2 inh, PAFAH1B2 FP inh, PAFAH1B3 inh, HTRA1 inhibitor)
CCC(=O)N(Cc1ccco1)c1nc(-c2ccc(OC)cc2)cs1	none
COc1cccc2c1C(=O)c1c(O)c3c(c(O)c1C2=O)CC(O)(C(C)=O)CC3OC1CC(O)C(O)C(C)O1 (stereo unspecified)	PAFAH2 inh 68, PAFAH1B2 FP inh 65, PAFAH1B3 inh 52, HTRA1 inhibitor 73, ABHD4 inh 79 (no result: pPAFAH inh) | HTRA1 inh conf 74
Cc1cccc2sc(NNC(=O)c3ccc(S(=O)(=O)N4CC(C)CC(C)C4)cc3)nc12 (stereo unspecified)	HTRA1 inhibitor 60 | HTRA1 inh conf 41
COc1cc(/C=C/C(=O)NCC(=O)N2CCC(N(C)CCN3CCOCC3)CC2)ccc1OC(C)C	HTRA1 inhibitor 37 | HTRA1 inh conf inactive
CCC1=NN(C(=O)c2cccc(Br)c2)C(O)(c2ccc(Br)cc2)C1 (stereo unspecified)	HTRA1 inhibitor 75 | HTRA1 inh conf 68
CCOc1ccc(/C=N/O)cc1	none
CCN1CCc2c(sc(NC(=O)c3ccc(S(=O)(=O)N4CCOCC4)cc3)c2C(=O)OC)C1	HTRA1 inhibitor 38 | HTRA1 inh conf inactive
Cc1cc(C)c(S(=O)(=O)/N=C2/C=C(SCC(=O)O)C(=O)c3ccccc32)cc1C	PAFAH2 inh 30, PAFAH1B3 inh 37, HTRA1 inhibitor 54 (no result: pPAFAH inh, ABHD4 inh) | HTRA1 inh conf inactive
COc1cccc2c1C(=N)c1c(O)c3c(c(O)c1C2=O)CC(O)(C(C)=O)CC3OC1CC(N)C(O)C(C)O1 (stereo unspecified)	HTRA1 inhibitor 41 (no result: pPAFAH inh, ABHD4 inh) | HTRA1 inh conf 43
Nc1ccccc1NC1CCCCC1	HTRA1 inhibitor 41 (no result: pPAFAH inh) | HTRA1 inh conf 48
CC1(C)CC(Nc2ccc(Nc3ccccc3)cc2)CC(C)(C)N1	HTRA1 inhibitor 42 (no result: pPAFAH inh) | HTRA1 inh conf 54
Cc1cc(C)c2nc(NNC(=O)c3ccc(S(=O)(=O)N4CC(C)CC(C)C4)cc3)sc2c1 (stereo unspecified)	HTRA1 inhibitor 54 | HTRA1 inh conf 61
CN(C)c1ccc(NC(=O)CSc2nnc(-c3ccco3)c(-c3ccco3)n2)cc1	none
O=C(COC(=O)c1ccc(OC(F)F)cc1)NC(=O)NC1CCCC1	none
C[C@H](O)[C@@H]1CN2CCc3ccc(-c4ccc5c(c4)OCO5)cc3[C@@H]2C[C@@H]1N(C)CC1CCCCC1	none (no result: pPAFAH inh, PAFAH2 inh, PAFAH1B2 FP inh, PAFAH1B3 inh, HTRA1 inhibitor)
CCS(=O)(=O)Nc1ccc2c(c1)C(=O)N(C)[C@@H]1CC[C@H](CC(=O)NCCOC)O[C@H]1CO2	none (no result: pPAFAH inh, PAFAH2 inh, PAFAH1B2 FP inh, PAFAH1B3 inh, HTRA1 inhibitor)
COc1ccc(CC(=O)NC(C)CCc2ccccc2)cc1OC (stereo unspecified)	none
COc1ccc(/C=C/C(=O)NC(C)CCc2ccccc2)cc1OC (stereo unspecified)	none
CCOc1ccccc1CNc1ccc(O)cc1	PAFAH2 inh 35, PAFAH1B3 inh 26, HTRA1 inhibitor 61, ABHD4 inh 57 (no result: pPAFAH inh) | HTRA1 inh conf inactive
CCc1ccc(CNc2ccc(O)cc2)cc1	HTRA1 inhibitor 73 (no result: ABHD4 inh) | HTRA1 inh conf 52
CCOc1ccc(N=Cc2ccc(N(C)C)cc2)c(O)c1	HTRA1 inhibitor 57 (no result: pPAFAH inh, PAFAH2 inh, PAFAH1B2 FP inh, PAFAH1B3 inh, ABHD4 inh) | HTRA1 inh conf 57
Cc1ccc(-c2nn(-c3ccccc3)cc2C(=O)N2CCOCC2)cc1	HTRA1 inhibitor 36 | HTRA1 inh conf inactive
